Source: PubChem (several laboratories)
Compounds with a hit are over-represented: about 4.1% of the library has one in this group of screens.
APP 5'UTR act: activates APP 5'UTR luciferase reporter; activation, % at 2 µM; hit rate 1% among 190,000; SH-SY5Y APP 5'UTR luciferase reporter, luminescence; zero percent = DMSO vehicle wells;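 active means activation above a set limit, based on mean plus 3 SD of controls, cut at about 140% in these data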
STAT1 act: STAT1 signaling activation. NIH 3T3 STAT1-luciferase reporter, IFN-gamma, luminescence; 100% = IFN-gamma alone, no compound. activation (% of control), % at 5.5 µM. hit rate 2.6% among 200,000;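 active means activation above the screen-wide mean activation plus 3 SD, cut at about 130% in these data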;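 further: raw ratio to IFN-gamma control signal so 100% means no change and 0% no light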
NF-kB expr up: compounds increasing NF-kB expression in human neuronal cells; NF-kB reporter expression; hits give high values; fold change at 12.5 µM; hit rate 1.6% among 190,000; in the data active means fold change above about 3.3
FLuc inhib CS: Photinus pyralis luciferase inhibition counter-screen; inhibition, % at 10 µM; AID 1006; ATPLite firefly luciferase biochemical luminescence, 10 min; hit rate 1.5% among 200,000; P08659;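 active means inhibition above about 50% when tested at 10 µM, limit read from the data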
Target sequence (P08659 whole entry, looked up): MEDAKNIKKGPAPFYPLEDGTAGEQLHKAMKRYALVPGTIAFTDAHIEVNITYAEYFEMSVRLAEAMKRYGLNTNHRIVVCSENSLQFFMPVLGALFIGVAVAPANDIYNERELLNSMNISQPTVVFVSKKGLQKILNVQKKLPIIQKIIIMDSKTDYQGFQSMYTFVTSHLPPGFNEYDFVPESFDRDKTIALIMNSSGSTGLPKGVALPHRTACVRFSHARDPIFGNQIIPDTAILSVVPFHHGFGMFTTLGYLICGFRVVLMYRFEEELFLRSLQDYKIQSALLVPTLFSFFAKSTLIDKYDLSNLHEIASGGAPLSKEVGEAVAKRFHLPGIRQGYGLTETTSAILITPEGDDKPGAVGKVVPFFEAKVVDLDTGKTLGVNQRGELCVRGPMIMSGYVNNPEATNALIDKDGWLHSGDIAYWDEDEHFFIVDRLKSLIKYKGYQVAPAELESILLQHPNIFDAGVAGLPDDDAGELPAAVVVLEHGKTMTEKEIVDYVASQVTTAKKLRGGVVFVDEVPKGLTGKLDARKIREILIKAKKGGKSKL
FLuc act counter: firefly luciferase counter-screen for stimulation assays; ATPlite luciferase biochemical, luminescence, 10 min; 0 = ATP-free wells, 1 = DMSO control; activation factor at 10 µM; 200,000 tested, under 10 active;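 active means luciferase activation factor, scaled between plate controls, of at least 2 with compound at 10 µM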
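System: Luciferase/luciferin detection reagent, cell-free biochemical luciferase assay | Medium: PBS buffer for ATP | Dosing: Test compounds dosed from 2 mM stocks in 100% DMSO | Timing: 10 min at ambient temperature | Signal: Luminescence measurement of luciferase light output | Evaluation: Luciferase activation, seen as luminescence increase over controls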
Active calls of the source: *; . = no result shown.

SMILES	APP 5'UTR act	STAT1 act	NF-kB expr up	FLuc inhib CS	FLuc act counter
CCOC(=O)N/N=C/c1cc(C)n(-c2ccccc2)c1C	13	110	1.4	38	0.6
c1ccc(-c2onc3cc4c(cc23)OCCO4)cc1	88	146*	3.8*	22	0.8
CN(C)c1ccc(NC(=S)NC(=O)/C=C/c2ccc(Cl)cc2)cc1	69	142*	1.8	2	1
COc1cccc(C2CC(c3ccc(Cl)cc3Cl)n3nc(N)nc3N2)c1 (stereo not drawn)	.	96	0.89	-2	1
COc1ccc(/C=N/OCC(=O)N(Cc2ccc(OC)cc2)c2ccccc2C(=O)O)cc1	0	98	1.1	0	1
CCCS(=O)(=O)N1CCCC(C(=O)N2CCN(C(=O)OCC)CC2)C1 (stereo not drawn)	.	103	1	-8	1.1
Cc1cc(NC(=O)c2ccc(Cl)cc2)c(C)cc1O	21	115	1.3	53*	0.5
O=C(N/N=C/c1ccccc1F)NC1CCCCC1	54	130*	2.2	5	1
CCN(CC1CCCO1)C(=O)CCc1nnc(Cc2ccc3c(c2)OCO3)o1 (stereo not drawn)	11	96	1.3	-6	1.1
O=C(NCCn1ccc2ccccc21)c1ccc2c(c1)OCO2	150*	139*	5.7*	10	0.9
O=C(Nc1ccc2nc(-c3ccc(Br)o3)[nH]c2c1)c1ccco1	.	111	0.54	44	0.6
CCCC/C(O)=C/c1nc2ccccc2[nH]c1=O	8	113	1.2	-1	1
COc1ccc(C(CNC(=O)Cc2c(F)cccc2Cl)N2CCCCC2)cc1 (stereo not drawn)	1	99	1.1	-9	1.1
Cc1cc(C(=O)Nc2nc(-c3ccccn3)cs2)ccc1[N+](=O)[O-]	-9	96	1.4	-4	1
COCCn1c(-c2ccc(-c3ccc([N+](=O)[O-])cc3Br)o2)nc2c1c(=O)[nH]c(=O)n2CC(C)C	-1	91	1	-6	1.1
C/C(=N\NC(=O)c1cccc(N/N=C(\C)c2cc(O)ccc2O)c1)c1cc(O)ccc1O	-7	106	0.34	18	0.8
COc1ccc2cc3cc(C(=O)NCc4ccco4)oc3nc2c1	-6	109	1.4	-6	1.1
Cc1ccc(C2=NNC(c3cccc(F)c3)S2)cc1 (stereo not drawn)	165*	55	3.4*	84*	0.2
CCn1c(N2CCN(C(=S)NCCc3ccccc3)CC2)nc2ccccc21	-9	104	0.92	-1	1
Cc1ccc(C)c2c(N)c3c(nc12)CCCCC3 (tested in a mixture with another compound)	7	105	1.2	-3	1
COc1cccc(NC(=O)c2ccn(C)n2)c1	62	126	2	17	0.8
Cc1cc(C)c2nc(/N=C(\N)NC(=O)Nc3ccccc3)nc(C)c2c1	6	95	0.34	-3	1
O=C(Nc1ccc(C(F)(F)F)cc1)c1ccc2nc[nH]c2c1	7	112	1.8	4	1
CC(=O)c1cccc(NC(=O)c2noc3c2CCc2ccccc2-3)c1	169*	123	1.6	32	0.7
COc1ccc(C(=O)NCCn2ccc3ccccc32)cc1	91	116	4*	7	0.9
SMILES	APP 5'UTR act	STAT1 act	NF-kB expr up	FLuc inhib CS	FLuc act counter
COc1ccccc1C1=NC(c2ccc(F)cc2)N=C1C (stereo not drawn)	17	131*	1.8	4	1
COc1ccc(C2=NN(C(N)=S)C(c3ccccc3)C2)cc1 (stereo not drawn)	26	117	1.5	6	0.9
Nc1ccn(Cc2ccccc2)n1	5	98	1.4	-4	1
CN1CCN(/N=C/c2ccc(-c3ccccc3)cc2)CC1	75	116	3.8*	11	0.9
CSc1nc(NC(C)=O)nc(C)c1Cl	3	103	1.1	-10	1.1
O=C(/C=C/c1ccc(Cl)cc1Cl)c1ccc[nH]1	52	107	2.1	52*	0.5
Cc1csc(=NC(=O)c2ccccc2)n1C	102	127	3.6*	31	0.7
CN(C)C=NC(=O)c1cc(C(=O)c2ccc(C(C)(C)C)cc2)c[nH]1	171*	141*	1.3	21	0.8
O=C1NN(c2ccccc2)C(=O)/C1=C/c1cccs1	6	92	1	35	0.6
